Compound activity from PubChem.
MBD2 DNA inh – inhibitors of MBD2 binding to methylated DNA, primary screen, biochemical, TR-FRET, DNA-binding domain, human. hit rate 0.31% among 370,000. inhibition, % at 4.4 µM. MBD2 binding to methylated oligonucleotide. Methyl-CpG-binding domain protein 2 (Homo sapiens), Q9UBB5. AID 686964, 2013; in the data active means inhibition above about 13%
UHRF1 MBD2 ctr – UHRF1 methylated DNA binding inhibitors, primary screen, counter-screen for MBD2 inhibitor project, biochemical, TR-FRET, human UHRF1, single concentration; UHRF1 binding to methylated oligo; inhibition, % at 4.4 µM; AID 687016, 2013; hit rate 0.75% among 370,000; in the data active means inhibition above about 21%;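 further: UHRF1 SRA domain binding a hemimethylated CpG hairpin DNA probe; 0% = median of test compound wells and 100% = reference inhibitor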
Pemphigus Ab inh – inhibitors of pemphigus antibody binding to DSG3, primary screen, biochemical, bead-based, flow cytometry, scFv-GFP. Desmoglein-3 (Homo sapiens), P32926. DSG3-coupled beads, scFv-anti-DSG3-GFP binding; stronger effect = lower value. binding (percent of control), % at 10 µM. hit rate 0.48% among 310,000;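 active means binding more than 3 SD below its plate's average and above zero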
NS3 helicase inh – inhibitors of HCV NS3 helicase, primary screen, biochemical, Cy5 molecular beacon fluorescence. inhibition, % at 10.9 µM. NS3 helicase DNA unwinding. Hepatitis C virus NS3 helicase. hit rate 0.56% among 290,000;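 active means inhibition above the mean of all tested compounds plus 3 SD, set per campaign, cut at about 35% in these data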;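 further: 0% = DMSO wells and 100% = thioflavine S control wells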
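Material: hepatitis C virus NS3 helicase domain fragment enzyme; measured by: Cy5 fluorescence, 0 and 60 min reads; control set: DMSO and thioflavine S; incubation: 60 min unwinding reaction at 25 °C after ATP addition; read-out basis: % inhibition from 60/0 min fluorescence ratio, DMSO 0%, thioflavine S 100%; repeats: singlicate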
DNMT1 inh – human DNMT1 methyltransferase inhibitors, primary screen, biochemical, molecular beacon, fluorescence, HinP1I cleavage, uHTS | inhibition (reported as % activation of signal), % at 10 µM | hit rate 0.83% among 360,000 | DNA (cytosine-5)-methyltransferase 1 (Homo sapiens), P26358 | AID 588458, 2011; in the data active means inhibition above about 50%
SUMO1 PPI mod – modulators of SUMO1 protein-protein interactions, primary screen, biochemical, uHTS; SUMO1 binding to a labelled peptide, TR-FRET, 1 h; inhibition, % at 20 µM; hit rate 0.33% among 360,000; in the data active means inhibition above about 37%
DNMT1 confirm – DNMT1 methyltransferase inhibitor retest, confirmation, biochemical, molecular beacon, fluorescence, single concentration; shares compounds with DNMT1 inh; DNMT1 molecular beacon HinP1I cleavage; inhibition, % at 10 µM; hit rate 8% among 2,300;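 active means average inhibition of at least 30% in the single-concentration confirmation test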
DNMT1 interf – counter-screen for DNMT1 inhibitors: spectral interference. shares compounds with DNMT1 inh. DNMT1 molecular beacon spectral interference counterscreen, fluorescence 485/520. activation (fluorescence interference), % at 10 µM. hit rate 1% among 2,300. AID 602387;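 active means activation of at least 30% at 10 µM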;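 further: DNMT1 catalytic domain with a HinP1I cleavage step and a FAM/dabcyl DNA beacon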
An asterisk follows results filed as active; / = not tested or not shown. Hits are enriched below; roughly 2.5% of the tested compounds scored in any of these assays.

SMILES	MBD2 DNA inh	UHRF1 MBD2 ctr	Pemphigus Ab inh	NS3 helicase inh	DNMT1 inh	SUMO1 PPI mod	DNMT1 confirm	DNMT1 interf
Cc1cccc(C)c1NC(=O)NN1C(C)CCCC1C (stereo not drawn)	-5	2	95	-1	3	2	/	/
Cc1ccc(NC(=O)c2cnn(-c3ccccc3)c2C)c(C)c1	0	-2	102	12	0	2	/	/
N#CCCN(C(=O)COC(=O)COc1ccccc1Cc1ccccc1)c1ccccc1	7	-2	101	/	60*	2	2	4
CN(CCOC(=O)/C=C/c1ccco1)Cc1ccccc1	7	26*	99	23	78*	1	9	-3
Cc1ccc2nc(SCC(=O)Nc3ccc(F)cc3)nc(=O)n2c1	-2	0	101	/	-2	-3	/	/
O=C(CCc1nc2ccccc2c(=O)[nH]1)Nc1nnc(SCc2ccccc2)s1	-3	1	98	/	67*	9	0	-6
O=C(N/N=C/c1cc([N+](=O)[O-])ccc1O)c1ccc(COc2ccc3c(c2)CCC3)o1	-1	2	101	-17	72*	0	21	0
COc1ccccc1OCCSc1nc2ccccc2n1CC(=O)O	5	1	113	/	80*	35	5	4
CC(=O)Nc1ccc(S(=O)(=O)Nc2nc3ccccc3nc2Nc2ccc(C(=O)O)c(O)c2)cc1	2	26*	115	/	77*	57*	4	13
CN(C(=O)COC(=O)c1ccccc1Cc1ccccc1)c1c(N)n(Cc2ccccc2)c(=O)[nH]c1=O	0	2	102	/	89*	-1	0	3
O=C(Cn1c2ccccc2c(=O)c2cc([N+](=O)[O-])ccc21)Nc1ccccc1Cl	-2	-2	92	10	56*	-12	4	-5
CC(C)(NO)/C(=N\O)c1ccccc1	-2	1	/	1	-2	-1	/	/
O=C(Nc1cccc2ncccc12)c1ccc(Br)c([N+](=O)[O-])c1	-3	-3	95	1	-2	-12	/	/
Cc1cc(/C=N/NC(=O)c2cccc(N(C)C)c2)c(C)n1-c1cc(C(=O)O)cc(C(=O)O)c1	/	/	99	25	81*	22	9	3
Cc1ccc(-c2nc(NC(=O)CSc3cc(C)c4ccccc4n3)ns2)cc1	-5	0	-0.3*	1	90*	25	3	-4
N#Cc1ccccc1CN1C(=O)S/C(=C/c2cccn2-c2ccc(C(=O)O)cc2)C1=O	9	10	98	10	106*	-13	4	1
O=C(O)/C=C/c1cccc(NC(=O)c2ccc(Cl)cc2)c1	3	-1	99	10	9	0	/	/
Cc1cccc(C(=O)OCC(=O)c2ccc(CC(=O)N3CCOCC3)s2)c1C	-4	2	/	/	50*	-14	4	5
Cc1cccn2cc(-c3ccc4c(c3)NC(=O)CO4)nc12	3	0	102	3	0	2	/	/
COc1ccc(N/C=C\C(=O)c2ccc3ccccc3c2)cc1	8	5	121	9	34	-1	/	/
COc1ccc(OCC(=O)OC(C)CN2CCOCC2)cc1 (stereo not drawn)	-6	-4	99	8	-1	2	/	/
